Bioassay records as filed in PubChem BioAssay.
SIAE primary – blocks human sialic acid acetylesterase; Q9HAT2; SIAE FP-Rh probe binding, fluorescence polarization; inhibition, % at 9.66 µM; 370,000 tested, 0.69% active; AID 1053197;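 active = inhibition above a cutoff: mean of compounds within the control limits plus 3 SD of those, cut at about 17% in these data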;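 also: 0% = plate median of compound wells and 100% = probe without SIAE protein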
GSTO1 inh – GSTO1 inhibition, counter-screen for RBBP9 inhibitors. P78417. recombinant GSTO1, activity-based probe fluorescence polarization. inhibition, % at 5.96 µM. 300,000 tested, 1.1% active;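 active = inhibition above the campaign mean inhibition plus 3 SD, cut at about 35% in these data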;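 also: 0% = GSTO1-1 with DMSO and 100% = wells lacking GSTO1-1 enzyme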
Apaf1 inhib – blocks human Apaf-1 apoptosome activity. reconstituted apoptosome caspase-3 activity, DEVD-Rh110 fluorescence. inhibition, % at 20 µM. 330,000 tested, 0.71% active; active = inhibition of at least 40% at 20 µM;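 also: plate controls were DMSO wells for no effect and DEVD-CHO caspase inhibitor wells for full effect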
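Assay system – apoptosome proteins · Medium – Hepes buffer, pH 7.5 · Also added – cytochrome c with DEVD-Rh110 · Timing – 30 min compound preincubation, 50 min activation, room temperature · Detection – Rh110 fluorescence, excitation 480 nm, emission 540 nm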
PAD4 FP inh – PAD4 (human) enzyme inhibition; Q9UM07; recombinant PAD4, RCA probe fluorescence polarization; inhibition, % at 6.36 µM; 330,000 tested, 0.41% active;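 active = percent inhibition above a cutoff equal to the mean of all tested compounds plus 3 SD, cut at about 15% in these data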;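 also: 0% = PAD4 with RCA probe and DMSO and 100% = probe without PAD4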
Target sequence (Q9UM07 whole entry, looked up): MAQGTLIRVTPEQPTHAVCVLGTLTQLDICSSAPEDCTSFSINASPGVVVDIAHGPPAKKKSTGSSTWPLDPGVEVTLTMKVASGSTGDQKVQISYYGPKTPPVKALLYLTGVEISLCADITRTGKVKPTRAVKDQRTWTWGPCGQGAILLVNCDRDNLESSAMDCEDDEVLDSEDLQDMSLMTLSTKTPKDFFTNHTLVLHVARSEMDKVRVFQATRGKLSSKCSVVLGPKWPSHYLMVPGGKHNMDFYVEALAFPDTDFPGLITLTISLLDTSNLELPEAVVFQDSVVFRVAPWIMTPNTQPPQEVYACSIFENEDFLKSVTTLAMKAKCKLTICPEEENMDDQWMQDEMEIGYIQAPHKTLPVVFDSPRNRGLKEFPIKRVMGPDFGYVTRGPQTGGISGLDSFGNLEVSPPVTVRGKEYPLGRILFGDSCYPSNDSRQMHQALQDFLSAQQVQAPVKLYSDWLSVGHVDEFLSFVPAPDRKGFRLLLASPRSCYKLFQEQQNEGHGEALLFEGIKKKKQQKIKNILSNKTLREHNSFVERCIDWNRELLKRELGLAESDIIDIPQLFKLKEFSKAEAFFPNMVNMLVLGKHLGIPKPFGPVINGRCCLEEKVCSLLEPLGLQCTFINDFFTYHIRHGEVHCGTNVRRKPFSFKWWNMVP
TCR-CD3 inh – blocks the human TCR-CD3 interaction. 360,000 tested, 0.37% active. inhibition, % at 9.4 µM. TAMRA-labeled TCR probe fluorescence, biochemical; in the data active = inhibition above about 19%;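 also: recombinant mutant TCR 2C K166C tagged with TAMRA read by polarization; 0% = receptor in buffer alone and 100% = receptor with positive control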
TDP2 inh – TDP2 (human) inhibition, absorbance primary screen | recombinant TDP2, T5PNP hydrolysis, p-nitrophenol absorbance 415 nm | 370,000 tested, 0.34% active | inhibition, % at 12.8 µM;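 active = inhibition above the mean of all tested compounds plus 3 SD, set per campaign, cut at about 25% in these data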;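 also: 0% = DMSO with enzyme and 100% = buffer with substrate but no TDP2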
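Assay system: Recombinant human TDP2 | Quantity: 120 nM TDP2 per well | Incubation: 2 h at 37 °C | Signal: Epi absorbance | Evaluation: Percent inhibition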
SIAE confirm – confirmation of human SIAE inhibitors; shares compounds with SIAE primary; SIAE FP-Rh activity-based probe, fluorescence polarization; inhibition, % at 9.66 µM; 2,300 tested, 13% active; AID 1117263;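 active = mean inhibition of the replicates above the hit cutoff set in the primary screen, cut at about 17% in these data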;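 also: 0% = SIAE with DMSO and probe and 100% = probe without SIAE; inhibitors lower polarization as more probe stays unbound to SIAE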
Numbers without * were called inactive; . = no result given. Compounds with a hit are over-represented: about 2.4% of the library has one in this group of screens.

SMILES	SIAE primary	GSTO1 inh	Apaf1 inhib	PAD4 FP inh	TCR-CD3 inh	TDP2 inh	SIAE confirm
COc1ccccc1Nc1nnc(SCC(=O)NC2CC2)s1	17*	.	-5	2	1	6	2
O=C(Cc1ccccc1)NC(CSSCC(NC(=O)Cc1ccccc1)C(=O)O)C(=O)O (stereo not given)	-5	.	.	.	3	14	.
O=C(Cn1c(O)c(/C=C2\C=Nc3ccc(Br)cc32)sc1=O)N1CCCC1	-2	12	19	-5	-1	8	.
CC(=O)c1ccc(N2CCN(S(=O)(=O)c3ccc4c(c3)NC(=O)CC(=O)N4)CC2)cc1	-1	0	-20	-2	6	-18	.
COc1ccc(N2CCN(c3n[nH]c(N)n3)CC2)cc1	15	-13	-4	2	0	-5	.
C[C@H](c1ccccc1)N1C[C@@H](COCc2ccccc2)Oc2cc(N3CC[C@@H](N(C)C)C3)ccc2S1(=O)=O	18*	.	.	.	8	-3	11
CN1CCN(C(=O)CCCN2C(=O)/C(=C/c3cccc(Br)c3)SC2=S)CC1	1	.	24	.	-16	3	.
Cc1ccccc1C(=O)Nc1nnc(-c2cccnc2)o1	18*	-5	-26	1	-4	8	-5
CC(=O)c1ccc(OC(=O)CCN2c3ccccc3Sc3ccccc32)cc1	19*	-1	21	2	2	-2	-3
COc1ccc(N(Cc2cc3ccc(C)cc3[nH]c2=O)C(C)=O)cc1	-3	4	-4	-1	5	-5	.
O=C(NC(=S)Nc1ccc2[nH]c(=O)[nH]c2c1)c1ccccc1F	-6	-13	2	-2	-8	-15	.
O=C(C[C@H]1C[C@H](C(=O)N2CCOCC2)[C@@]2(CCC3CCCC3)c3[nH]c4cc(-c5ccco5)ccc4c3CCN2C1=O)NCCN1CCOCC1	7	.	36	1	10	-8	.
Cn1cccc1/C=N/NC(=O)c1ccccn1	5	3	-4	-4	2	9	.
O=C(CN(Cc1ccc(Br)cc1)S(=O)(=O)c1ccccc1)NCC1CCCO1 (stereo not given)	18*	-4	11	-6	-6	7	16
COC1=C(Nc2ccc(OC)cc2)C(=O)C(OC)=C(Nc2ccc(OC)cc2)C1=O	14	.	.	.	0	3	.
COc1ccc(C2=Nc3cccc4cccc(c34)N2)cc1	26*	24	-8	0	5	18	2
COc1cc(NS(=O)(=O)c2ccc(NC(=O)CCC(=O)O)cc2)nc(OC)n1	17*	8	0	-4	1	19	-7
CCc1ccc(-c2cc(C)no2)cc1S(=O)(=O)NCc1ccccc1OC	-12	-13	17	-5	1	-7	.
CCC(C)CN1C(=O)CSCC1(C)C(=O)Nc1ccc2c(c1)OCCO2 (stereo not given)	2	.	.	.	-3	4	.
CCC/C(=C1/c2ccccc2C(=O)N1c1ccccc1)c1ccc2c(c1)OCCO2	1	.	14	-4	7	-6	.
Cc1c(C(=O)O)cccc1-c1ccc(/C=C2/NC(=O)N(c3ccccc3)C2=O)o1	-3	6	8	-1	-3	-10	.
COc1cc(N=Nc2cccc(S(N)(=O)=O)c2)c2ccccc2c1N	26*	-7	.	-11	1	1	-2
COc1ccc(C(=O)Nc2c(N)nc(SCC(=O)Nc3ccc(NC(C)=O)cc3)[nH]c2=O)cc1OC	18*	11	-4	1	1	13	-5
OC(CNCc1ccc(Cl)cc1)(c1ccccc1)c1ccc(F)cc1 (stereo not given)	-3	1	19	-5	-1	-6	.
COCCn1c(C)cc(C2=NNC(=NC3CC3)SC2)c1C	25*	8	-9	11	-4	10	2
CC1(C(=O)Nc2ccccc2)CCN1C(=O)CCc1ccc(Cl)cc1Cl (stereo not given)	19*	.	.	.	-5	2	-1
